Experimental data: PMC5816979 (Biochemistry, 2017)

Experiments:
Type in all cases: binding
[1] = target: T1, P450cam (cytochrome P450cam), WT (Pseudomonas putida, UniProt P00183, C335A); assay: constant-volume visible difference spectrophotometric titration
T1 sequence (P00183 2-415 C335A): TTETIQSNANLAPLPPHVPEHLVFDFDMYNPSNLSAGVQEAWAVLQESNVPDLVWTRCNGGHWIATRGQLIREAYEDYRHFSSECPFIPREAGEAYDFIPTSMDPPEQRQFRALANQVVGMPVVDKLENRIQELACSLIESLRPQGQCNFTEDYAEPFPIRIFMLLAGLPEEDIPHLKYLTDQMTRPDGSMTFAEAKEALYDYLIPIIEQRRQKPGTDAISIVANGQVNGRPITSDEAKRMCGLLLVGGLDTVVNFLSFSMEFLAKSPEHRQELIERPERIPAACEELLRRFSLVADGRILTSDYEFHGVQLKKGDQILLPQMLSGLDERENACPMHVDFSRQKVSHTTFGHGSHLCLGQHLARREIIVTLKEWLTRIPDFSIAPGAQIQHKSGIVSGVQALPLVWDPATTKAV
In short: (§1)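 Substrate-bound protein solution was exchanged into substrate-free solution at the same protein concentration, and visible difference spectra were recorded. KD was obtained by fitting to a single-site binding model. This method applied to the camphor-analogue test compounds.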

[2] = target: T2, P450cam (cytochrome P450cam), WT (Pseudomonas putida, UniProt P00183, C335A/Y97F); assay: as above
T2 sequence (P00183 2-415 Y97F/C335A): T1 sequence (P00183 2-415 C335A)
In short: as §1

[3] = target: T2, P450cam (cytochrome P450cam), WT; assay: visible spectrophotometric titration
[4] = target: T1, P450cam (cytochrome P450cam), WT; assay: visible spectrophotometric titration

| SMILES | Kd [1] [µM] | Kd [2] [µM] | Kd [3] [µM] | Kd [4] [µM] |
| --- | --- | --- | --- | --- |
| CC1(C)C2CCC1(C)C(O)C2 (racemic) [isoborneol] | 10.9 ± 3.4 | 1.2 ± 0.3 | – | – |
| CC1(C)[C@@H]2CC[C@@]1(C)C(=O)C2 [d-camphor] | – | – | 3.5 ± 0.6 | 1.8 ± 0.8 |
| CC12CCC(CC1)C2(C)C [camphane] | 18.7 ± 2.5 | 10.7 ± 3.3 | – | – |
